The source made the active and inactive calls. No cut-off for these calls is given here.
Assays:
HL-60 [1] = experiment: Induction of apoptosis in human HL60 cells in presence of JNK/SAPK inhibitor SP600125 after 24 hrs by propidium iodide staining based flow cytometry; assay type: functional, cell-based
MOLT-3 [2] = experiment: Induction Bax cleavage in human MOLT3 cells at 3 uM by Western blotting method; assay type: functional, cell-based
Procedure, shortened: (§1)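 Cells were exposed to a range of compound concentrations and harvested at 24 h. Lysates were immunoblotted for caspase proforms and cleaved forms, and for Bcl-2 family proteins.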

HL-60 [3] = experiment: Induction of cell cycle arrest in human HL60 cells assessed as accumulation at S phase at 3 uM after 12 hrs by propidium iodide staining based flow cytometry (reference value: 14.7 +/- 0.3%); assay type: functional
U-937 [4] = experiment: Induction of apoptosis in human U937 cells assessed as pro-caspase-4 processing by Western blotting method; assay type: functional, cell-based; procedure, shortened: as §1
U-937 [5] = experiment: Induction of cell cycle arrest in human U937 cells assessed as accumulation at G2/M phase at 10 uM after 48 hrs by propidium iodide staining based flow cytometry (reference value: 19.1 +/- 1.1%); assay type: functional
[6] = Cytotoxicity against human HL60/MX1 cells after 72 hrs by MTT assay; assay type: functional, cell-based; conditions: HL60/MX1, 72 h
Procedure, shortened: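 MTT colorimetric assay with 72 h continuous exposure. IC50 was fitted per experiment by non-linear regression. Values are means with SE from at least three independent experiments, each run in triplicate.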

MOLT-3 [7] = experiment: Induction of apoptosis in human MOLT3 cells assessed as pro-caspase-7 cleavage by Western blotting method; assay type: functional, cell-based; procedure, shortened: as §1
U-937 [8] = experiment: Induction of cell cycle arrest in human U937 cells assessed as accumulation at G1 phase at 1 uM after 12 hrs by propidium iodide staining based flow cytometry (reference value: 45.8 +/- 0.8%); assay type: functional
HL-60 [9] = experiment: Increase in TRAIL expression in human HL60 cells at 10 30 uM after 24 hrs by immunoblotting method; assay type: functional, cell-based
Procedure, shortened: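 HL-60 and U937 cells were treated with increasing concentrations for 24 h. Lysates were immunoblotted for TRAIL, DR4 and DR5.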

HL-60 [10] = experiment: Induction of cell cycle arrest in human HL60 cells assessed as accumulation at S phase at 3 uM after 48 hrs by propidium iodide staining based flow cytometry (reference value: 15.3 +/- 0.1%); assay type: functional
HL-60 [11] = experiment: Induction of cell cycle arrest in human HL60 cells assessed as accumulation at subG1 phase at 1 uM after 24 hrs by propidium iodide staining based flow cytometry (reference value: 3.4 +/- 0.3%); assay type: functional
U-937 [12] = experiment: Induction of cell cycle arrest in human U937 cells assessed as accumulation at subG1 phase at 1 uM after 12 hrs by propidium iodide staining based flow cytometry (reference value: 4.6 +/- 0.9%); assay type: functional
U-937 [13] = experiment: Induction of cell cycle arrest in human U937 cells assessed as accumulation at subG1 phase at 10 uM after 12 hrs by propidium iodide staining based flow cytometry (reference value: 4.6 +/- 0.9%); assay type: functional
HL-60 [14] = experiment: Induction of cell cycle arrest in human HL60 cells assessed as accumulation at G1 phase at 10 uM after 48 hrs by propidium iodide staining based flow cytometry (reference value: 60.4 +/- 0.4%); assay type: functional
U-937 [15] = experiment: Induction of cell cycle arrest in human U937 cells assessed as accumulation at S phase at 3 uM after 48 hrs by propidium iodide staining based flow cytometry (reference value: 18.9 +/- 0.2%); assay type: functional
HL-60 [16] = experiment: Induction of cell cycle arrest in human HL60 cells assessed as accumulation at subG1 phase at 3 uM after 24 hrs by propidium iodide staining based flow cytometry (reference value: 3.4 +/- 0.3%); assay type: functional
HL-60 [17] = experiment: Induction of apoptosis in human HL60 cells at 30 uM after 24 hrs by propidium iodide staining based flow cytometry (reference value: 3.8 +/- 0.6%); assay type: functional
U-937 [18] = experiment: Induction of cell cycle arrest in human U937 cells assessed as accumulation at G2/M phase at 1 uM after 48 hrs by propidium iodide staining based flow cytometry (reference value: 19.1 +/- 1.1%); assay type: functional
U-937 [19] = experiment: Induction of cell cycle arrest in human U937 cells assessed as accumulation at G1 phase at 1 uM after 48 hrs by propidium iodide staining based flow cytometry (reference value: 51.9 +/- 0.9%); assay type: functional
U-937 [20] = experiment: Induction of cell cycle arrest in human U937 cells assessed as accumulation at G1 phase at 3 uM after 48 hrs by propidium iodide staining based flow cytometry (reference value: 51.9 +/- 0.9%); assay type: functional
HL-60 [21] = experiment: Induction of apoptosis in human HL60 cells assessed as pro-caspase-8 cleavage by Western blotting method; assay type: functional, cell-based; procedure, shortened: as §1
MOLT-3 [22] = experiment: Induction of apoptosis in human MOLT3 cells assessed as pro-caspase-9 cleavage by Western blotting method; assay type: functional, cell-based; procedure, shortened: as §1
HL-60 [23] = experiment: Induction of cell cycle arrest in human HL60 cells assessed as accumulation at subG1 phase at 10 uM after 24 hrs by propidium iodide staining based flow cytometry (reference value: 3.4 +/- 0.3%); assay type: functional
MOLT-3 [24] = experiment: Effect on Bcl-2 expression in human MOLT3 cells by Western blotting method; assay type: functional, cell-based; procedure, shortened: as §1
HL-60 [25] = experiment: Induction of cell cycle arrest in human HL60 cells assessed as accumulation at subG1 phase at 10 uM after 48 hrs by propidium iodide staining based flow cytometry (reference value: 3.7 +/- 0.1%); assay type: functional
HL-60 [26] = experiment: Induction of cell cycle arrest in human HL60 cells assessed as accumulation at S phase at 10 uM after 48 hrs by propidium iodide staining based flow cytometry (reference value: 15.3 +/- 0.1%); assay type: functional
U-937 [27] = experiment: Induction of cell cycle arrest in human U937 cells assessed as accumulation at G2/M phase at 3 uM after 12 hrs by propidium iodide staining based flow cytometry (reference value: 24.2 +/- 1.2%); assay type: functional
U-937 [28] = experiment: Induction of cell cycle arrest in human U937 cells assessed as accumulation at subG1 phase at 3 uM after 48 hrs by propidium iodide staining based flow cytometry (reference value: 6.7 +/- 0.3%); assay type: functional
U-937 [29] = experiment: Induction of cell cycle arrest in human U937 cells assessed as accumulation at S phase at 10 uM after 24 hrs by propidium iodide staining based flow cytometry (reference value: 18.6 +/- 0.3%); assay type: functional
U-937 [30] = experiment: Induction of apoptosis in human U937 cells assessed as pro-caspase-8 cleavage by Western blotting method; assay type: functional, cell-based
Procedure, shortened: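 U937 cells exposed to increasing concentrations of the flavonol and harvested at 24 h. Lysates were immunoblotted with antibodies that detect both the pro-caspases and their cleaved forms.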

HL-60 [31] = experiment: Induction of cell cycle arrest in human HL60 cells assessed as accumulation at subG1 phase at 1 uM after 48 hrs by propidium iodide staining based flow cytometry (reference value: 3.7 +/- 0.1%); assay type: functional
U-937 [32] = experiment: Induction of apoptosis in human U937 cells assessed as pro-caspase-6 cleavage by Western blotting method; assay type: functional, cell-based; procedure, shortened: as §1
HL-60 [33] = experiment: Induction of cell cycle arrest in human HL60 cells assessed as accumulation at G1 phase at 10 uM after 12 hrs by propidium iodide staining based flow cytometry (reference value: 57.2 +/- 0.9%); assay type: functional

For `O=c1c(O)c(-c2ccc(Br)cc2)oc2ccccc12`, the Activity (HL-60 [1]) was “Active”, the Activity (MOLT-3 [2]) was “Active” and the Activity (HL-60 [3]) was 14.8%. For the same compound, the Activity (U-937 [4]) was “Active”, the Activity (U-937 [5]) was 7% and the IC50 [6] was 6.5 µM. The Activity (MOLT-3 [7]) was “Active”, the Activity (U-937 [8]) was 45.8% and the Activity (HL-60 [9]) was “Active”. For the same compound, the Activity (HL-60 [10]) was 22.1%, the Activity (HL-60 [11]) was 4.1% and the Activity (U-937 [12]) was 3.3%. The Activity (U-937 [13]) was 4.3%, the Activity (HL-60 [14]) was 18.4% and the Activity (U-937 [15]) was 21.2%. It also gave an Activity (HL-60 [16]) of 5.9%, an Activity (HL-60 [17]) of 51.8% and an Activity (U-937 [18]) of 19.9%. The Activity (U-937 [19]) was 49%, the Activity (U-937 [20]) was 38.5% and the Activity (HL-60 [21]) was “Active”. For the same compound, the Activity (MOLT-3 [22]) was “Active”, the Activity (HL-60 [23]) was 20.4% and the Activity (MOLT-3 [24]) was “inactive”. The Activity (HL-60 [25]) was 56.7%, the Activity (HL-60 [26]) was 7.3% and the Activity (U-937 [27]) was 23.9%. For the same compound, the Activity (U-937 [28]) was 16.3%, the Activity (U-937 [29]) was 23.7% and the Activity (U-937 [30]) was “Active”. The Activity (HL-60 [31]) was 3.4%, the Activity (U-937 [32]) was “Active” and the Activity (HL-60 [33]) was 58.2%.
